Results: ChEMBL document CHEMBL3596117, “Identification of 3,5,6-substituted indolin-2-one's inhibitors of Aurora B by development of a luminescent kinase assay” (Bioorg Med Chem Lett, 2015)

Target: T1, Aurora kinase B (Homo sapiens, UniProt Q96GD4)
Assay: Inhibition of aurora B kinase (unknown origin) using ATP and SB2 substrate incubated at 37 degC for 2 hrs by kinase-Glo reagent based luminescent kinase assay
How it was run: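 Aurora B at 300 ng/well with ATP and peptide substrate SB2 at optimized levels, DMSO below 2% by volume. Kinase activity was quantified by Kinase-Glo luminescence of the ATP remaining after the reaction. The assay was validated with 48 enzyme-containing and 48 enzyme-free wells for the Z′-factor. IC50 values were derived from this luminescent assay.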

T1 sequence (Q96GD4 whole entry): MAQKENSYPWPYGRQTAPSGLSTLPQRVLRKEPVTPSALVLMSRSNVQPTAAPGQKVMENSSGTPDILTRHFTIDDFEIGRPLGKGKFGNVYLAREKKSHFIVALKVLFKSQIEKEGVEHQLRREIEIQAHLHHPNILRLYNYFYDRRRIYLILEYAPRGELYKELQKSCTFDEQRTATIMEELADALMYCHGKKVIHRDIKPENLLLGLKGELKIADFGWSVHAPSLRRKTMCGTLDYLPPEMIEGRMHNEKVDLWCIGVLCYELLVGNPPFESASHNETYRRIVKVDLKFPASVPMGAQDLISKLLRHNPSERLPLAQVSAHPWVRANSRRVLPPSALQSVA

Row | SMILES | IC50 [nM]
1 | CCN(CC)c1cc2c(cc1NC(C)=O)NC(=O)/C2=C\c1ccc[nH]1 | 2500
2 | O=C(Nc1ccc(C(F)(F)F)cc1)Nc1cc2c(cc1N1CCCC1)/C(=C/c1ccc[nH]1)C(=O)N2 | 1800
3 | O=C(Nc1ccc(F)cc1)Nc1cc2c(cc1N1CCOCC1)/C(=C/c1ccc[nH]1)C(=O)N2 | 3300
4 | O=C(Nc1ccc(F)cc1)Nc1cc2c(cc1N1CCOCC1)/C(=C/c1ccc3c(c1)OCO3)C(=O)N2 | 8200

Target: T1, Aurora kinase B
Assay: Inhibition of aurora B kinase (unknown origin) at 10 uM using ATP and SB2 substrate incubated at 37 degC for 2 hrs by kinase-Glo reagent based luminescent kinase assay
How it was run: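 Aurora B at 300 ng/well with ATP and peptide substrate SB2 at the optimized levels. DMSO was kept below 2% by volume. Activity was read by Kinase-Glo luminescence, which measures the ATP left after the reaction.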

Row | SMILES | inhibition [%]
5 | Cc1cc(C)cc(Oc2cc3c(cc2NC(=O)Nc2ccc(OC(F)(F)F)cc2)NC(=O)C3Cc2ccccc2)c1 (stereo not given) | < 30
6 | COc1ccc(/C=C2\C(=O)Nc3cc(NC(C)=O)c(N4CCOCC4)cc32)cc1 | < 30
7 | CCN(CC)c1cc2c(cc1NC(C)=O)NC(=O)/C2=C\c1ccc[nH]1 | 83
8 | CCN(CC)c1cc2c(cc1NC(C)=O)NC(=O)/C2=C\c1cccs1 | < 30
9 | CCCCCCCNC(=O)Nc1cc2c(cc1N1CCN(C(=O)OCC)CC1)/C(=C/c1ccc[nH]1)C(=O)N2 | < 30
10 | O=C1Cc2cc(N3CCOCC3)c(NC(=O)Nc3ccc(F)cc3)cc2N1 | < 30
11 | O=C(Nc1ccc(C(F)(F)F)cc1)Nc1cc2c(cc1N1CCCC1)/C(=C/c1cccs1)C(=O)N2 | 47
12 | C=CCNC(=S)Nc1cc2c(cc1N(CCC)CCC)/C(=C/c1ccc3c(c1)OCO3)C(=O)N2 | 31
13 | CCCC1(C(=O)OCC)C(=O)Nc2cc(NC(C)=O)c(N3CCN(c4cccc(C)c4C)CC3)cc21 (stereo not given) | < 30
14 | C=CCC1C(=O)Nc2cc(NC(=O)Nc3ccc(F)cc3)c(N(CCC)CCC)cc21 (stereo not given) | < 30
15 | Cc1cc(C)cc(Oc2cc3c(cc2NS(=O)(=O)c2ccc(F)cc2)NC(=O)C3Cc2ccccc2)c1 (stereo not given) | < 30
16 | CCN(CC)c1cc2c(cc1NC(C)=O)NC(=O)/C2=C\c1ccccn1 | < 30
17 | CCc1ccc(Oc2cc3c(cc2NS(=O)(=O)c2ccc(C)cc2)NC(=O)C3)cc1 | < 30
18 | C=CCNC(=S)Nc1cc2c(cc1Oc1cc(C)cc(C)c1)C(Cc1ccccc1)C(=O)N2 (stereo not given) | < 30
19 | O=C(Nc1ccc(C(F)(F)F)cc1)Nc1cc2c(cc1N1CCCC1)/C(=C/c1ccc[nH]1)C(=O)N2 | 97
20 | C=CCC1C(=O)Nc2cc(NC(=S)Nc3ccccc3OC)c(N(CCC)CCC)cc21 (stereo not given) | 35
21 | CCCC1(C(=O)OCC)C(=O)Nc2cc(NC(=O)Nc3ccc(F)cc3)c(N3CCN(c4cccc(C)c4C)CC3)cc21 (stereo not given) | < 30
22 | CCC/C=C1\C(=O)Nc2cc(NC(C)=O)c(N(CC)CC)cc21 | < 30
23 | O=C(Nc1ccc(F)cc1)Nc1cc2c(cc1N1CCOCC1)/C(=C/c1ccc(F)cc1)C(=O)N2 | 65
24 | CCCCC1C(=O)Nc2cc(NC(=O)Nc3ccc(F)cc3)c(N3CCOCC3)cc21 (stereo not given) | < 30
25 | CC(=O)Nc1cc2c(cc1N1CCOCC1)/C(=C/c1ccco1)C(=O)N2 | < 30
